Source: PubChem (several laboratories)
Rows were chosen to be rich in hits. Some 4.2% of all compounds tested hit in one or more screens of this group.
KCC2 mod: modulators of human KCC2 chloride dependent transport; Q9H2X9; KCC2 cells, thallium flux FluoZin-2 fluorescence; B-score of Tl+ flux slope (higher = more flux/activation; lower = inhibition) at 10 µM; hit rate 2.2% among 190,000;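 active means thallium flux slope and its plate-corrected score both differing from the plate sample mean at a set confidence after two filtering rounds, in either direction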;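 further: slope of fluorescence scaled to starting intensity during 10 to 20 s after thallium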
Rad51 HR inh: blocks human Rad51 in homologous recombination; hRad51 DNA strand exchange, fluorescence dequenching; inhibition, % at 10 µM; hit rate 0.085% among 200,000;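 active means inhibition above 40% at the single screening dose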;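 further: 0% = DMSO control wells and 100% = blanks with heterologous ssDNA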
Target sequence (Q06609 whole entry, looked up): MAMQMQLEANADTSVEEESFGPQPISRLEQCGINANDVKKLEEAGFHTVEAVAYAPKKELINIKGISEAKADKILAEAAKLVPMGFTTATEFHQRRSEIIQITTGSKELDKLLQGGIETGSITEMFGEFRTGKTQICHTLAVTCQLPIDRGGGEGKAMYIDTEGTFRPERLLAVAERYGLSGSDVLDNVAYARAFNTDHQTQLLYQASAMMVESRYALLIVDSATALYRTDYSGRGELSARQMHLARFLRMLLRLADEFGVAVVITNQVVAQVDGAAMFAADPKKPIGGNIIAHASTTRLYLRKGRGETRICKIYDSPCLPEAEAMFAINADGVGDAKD
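material = hRad51 filaments on single-stranded DNA | timing = filaments 15 min 37 °C, then compound 30 min | signal = FRET fluorescence dequenching, excitation 485 nm, emission 520 nm | benchmarks = control wells and blank wells on each plate | evaluation = percent inhibition relative to plate controls and blanks | compound = 10 µM final, single point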
SKKanGAS inh: inhibitors of SKKanGAS S. pyogenes growth in kanamycin (SK-promoter or general growth effect). BacTiter-Glo, 6 h. inhibition, % at 7.5 µM. hit rate 1.3% among 300,000. AID 1662;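 active means mean replicate score, as percent of positive control median, at least 50; inconclusive means mean below 50 but one replicate at or above 50; inactive means mean and every replicate below 50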;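 further: strain carries kanamycin resistance gene driven by streptokinase promoter and grows in 40 µg/ml kanamycin; loss of luminescence reflects streptokinase promoter inhibition or plain growth inhibition; 0% = median of DMSO wells and 100% = positive control at its reference dose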
Autophagy mod: alters autophagy in cells. MEF GFP-LC3 puncta imaging; test concentration mostly 10 µM. calls only at 10 µM (by protocol). hit rate 0.98% among 190,000;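 active means percentage of spot-positive cells more than 3 SD above its plate mean, without a fluorescence outlier flag or 80% toxicity; inconclusive means no clear call, values can overlap the other calls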;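 further: spot-positive cell cutoff set from DMSO-treated cells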
WT yeast gro inh: growth inhibition of WT yeast, mitochondrial fusion screen. mitochondrial fusion phenotypic screen, WT strain. inhibition, % at 10 µM. hit rate 2.1% among 190,000. AID 1362; in the data active means inhibition above about 58%; tested in S. cerevisiae
Ins promoter up: MIN6 insulin promoter up-regulation. MIN6 insulin promoter-GFP reporter, high-content imaging; stronger effect = higher value. z-score at 5 µM. hit rate 0.3% among 190,000. AID 1625;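 active means z-score above 3 at 5 µM with at least 500 cells counted in the well; inconclusive means wells under 500 cells, flagged as cytotoxic or low count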
Numbers without * were called inactive; i = inactive; ? = inconclusive; / = no result shown.

SMILES	KCC2 mod	Rad51 HR inh	SKKanGAS inh	Autophagy mod	WT yeast gro inh	Ins promoter up
CCCCn1c(=O)c(C(=O)NCc2ccco2)c(O)c2ccccc21	0.36	-5	-11	i	-7	-0.66
CCCCN1C(=O)NC(=O)C2(Cc3c(nc4c(C)cccn4c3=O)N3CCc4ccccc4C32)C1=O (stereo unspecified)	0.092	/	12	i	72*	/
CCCCCn1c(=O)c(C(=O)Nc2ccccc2C)c(O)c2ccccc21	/	/	-2	/	/	/
Cc1ccc(-n2c(O)c(/C=N/N3CCCCC3c3cccnc3)c(=O)[nH]c2=S)cc1 (stereo unspecified)	0.99	/	-7	i	2	-0.04
C[C@]12N[C@H](Cc3ccccc31)c1ccccc12	/	0	-4	/	/	/
CN1CCN(c2ccc(S(C)(=O)=O)cc2[N+](=O)[O-])CC1	0.013	8	0	i	-20	0.54
Clc1ccc2c(c1)C(c1ccccc1Cl)=NCc1nnc(Br)n1-2	-0.88	5	-1	i	13	/
O=C(c1cc(=O)[nH]c2ccc(Br)cc12)N1CCC2(CC1)OCCO2	0.46	-2	-3	i	7	-0.15
CCCC12CN3CC(CCC)(CN(C1)C3c1ccccn1)C2=O (stereo unspecified)	-0.19	-4	75*	i	-10	-0.14
Cc1ccccc1C1=NCC(=S)Nc2ccc(Cl)cc21	5.7*	1	1	i	7	/
O=C(N/N=C\C1C(=O)NC(=S)N(c2ccccc2)C1=O)c1ccc(O)cc1 (stereo unspecified)	-0.026	-1	14	i	-10	-0.82
CCCCn1c(O)c(/C(CC)=N/N2CCCCC2c2cccnc2)c(=O)[nH]c1=S (stereo unspecified)	0.65	-14	1	i	59*	-0.15
O=C1CC(=O)N(Cc2ccccc2)C(=S)N1	/	/	-3	/	/	/
C/C(=N\N1CCCCC1c1cccnc1)c1c(O)n(C2CCCCC2)c(=S)[nH]c1=O (stereo unspecified)	1.5	-21	1	i	74*	-0.25
CCC(=Nc1ccc(OC)cc1OC)c1c(O)n(C2CCCCC2)c(=O)[nH]c1=O	/	-1	24	i	68*	0.18
c1ccc2cc(C3N4CCCN34)ccc2c1 (stereo unspecified)	-0.0037	23	4	i	-13	0.5
COc1ccc(/C=N\N=C(N)N)cc1	0.2	3	-2	i	-4	0.21
CCCCn1c(=O)c(C(=O)Nc2ccccc2S(N)(=O)=O)c(O)c2ccccc21	-2.3	-4	5	i	67*	-0.08
CCCCn1c(=O)c(C(=O)NCc2ccccc2)c(O)c2ccccc21	/	/	76*	/	/	/
CCCCn1c(O)c(/C=N/NC(=O)c2ccncc2)c(=O)[nH]c1=S	-0.22	-16	106*	/	/	0.82
CCCCCCC(=O)N/N=C/c1c(O)n(CCCC)c(=S)[nH]c1=O	-0.23	-1	84*	/	/	0.02
CN1CCN(c2ccc([N+](=O)[O-])c3no[n+]([O-])c23)CC1	-1.6	-110	104*	/	/	?
Cc1cc(C)nc(NS(=O)(=O)c2ccc(N=Cc3c(O)n(C)c(=O)n(C)c3=O)cc2)n1	0.34	0	-4	i	-1	0.2
CCCCCn1c(=O)c(C(=O)Nc2ccccc2S(N)(=O)=O)c(O)c2ccccc21	-1.5	9	43	i	77*	0
CCCCn1c(=O)c(C(=O)NCc2ccncc2)c(O)c2ccccc21	-2.1	4	58*	i	1	0.78
SMILES	KCC2 mod	Rad51 HR inh	SKKanGAS inh	Autophagy mod	WT yeast gro inh	Ins promoter up
CCCCn1c(O)c(/C=N/N2CCCCC2c2cccnc2)c(=O)[nH]c1=S (stereo unspecified)	0.017	-5	-10	i	-7	1.4
NC(N)=N/N=C/c1ccc(N(c2ccccc2)c2ccccc2)cc1	/	/	105*	/	/	/
O=S(=O)(c1ccccc1)N1CCN2CCCC2C1 (stereo unspecified)	/	/	-4	/	/	/
CCCCN1C(=O)NC(=O)C2(Cc3c(nc4ccccn4c3=O)N3CCc4ccccc4C32)C1=O (stereo unspecified)	0.16	9	17	i	21	-1.1
CCCCn1c(=O)c(C(=O)NCc2ccccc2Cl)c(O)c2ccccc21	/	/	50*	/	/	/
CCCCCCn1c(O)c(C=Nc2ccccc2N2CCOCC2)c(=O)[nH]c1=S	2.9	-96	-11	/	/	3.2*
